Common to all, as to assay type: functional
One experiment concerns MCF7/AZ. Description: (§1) Antimigration against human MCF7/AZ cells at 10 to 25 uM after 24 hrs by wound healing assay. The essentials:
(§2)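 Confluent MCF-7/AZ monolayers were washed twice with PBS and scratched to leave a gap of about 1500 μm, then imaged. Medium with or without compound was added, at concentrations chosen from the 24 h MTT assay. After 24 h of migration the wound was imaged again and compared with the first image. Migration was expressed as migratory velocity (μm/h).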

Experiment [1] is described as follows: Cytotoxicity against human MCF7/AZ cells assessed as reduction of cell viability after 24 hrs by MTT assay. The essentials: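 MCF-7/AZ cells were seeded at 1.5 × 10^4 cells/well in medium with 5% FBS and penicillin/streptomycin, then grown 24 h at 37 C under 5% CO2. They were exposed 24 h to eight concentrations (1, 5, 10, 20, 40, 60, 80, 100 μM). Part of the medium was removed before adding MTT, and OD was read. Mean OD came from three independent experiments. OD80/IC20 (20% viability loss) was read from the graphs.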

Experiment [2] can be described thus: as §1. The method, boiled down:
as §2

Molecules are shown by their SMILES. Active and inactive are the calls of the source. The rule behind the calls is not given here.

The values that follow come from ChEMBL document CHEMBL1155416, “Ethacrynic acid analogues lacking the alpha,beta-unsaturated carbonyl unit--potential anti-metastatic drugs” (2010).

As to `C=C(CC)C(=O)c1ccc(OCC(=O)O)c(Cl)c1Cl` [ETHACRYNIC ACID], the inhibition entry in the experiment on MCF7/AZ is “inactive”. Besides, in experiment [1], the IC20 (in general, the point of the concentration-response curve where the effect stands at 20%) is above 100 µM.
The matching figures for `CCC(=O)c1ccc(OCC(=O)O)c(C)c1`: “inactive” and 20 µM.
For the compound `CCC(=O)c1ccc(OCC(=O)O)cc1OC`, the “inhibition (INH)” value in experiment [2] stood at 29%. In experiment [1], the 20% effect concentration (IC20) is above 100 µM.
Regarding `CCC(=O)c1ccc(OCC(=O)O)cc1C`, the inhibition entry in the experiment on MCF7/AZ is “inactive”. Besides, in experiment [1], the IC20 turned out to be 10 µM.
For the compound `CCC(=O)c1cc(OC)c(OCC(=O)O)c(OC)c1`, in experiment [2], the “inhibition (INH)” value is listed as 52%. Also, in experiment [1], the IC20 was above 100 µM.
Regarding `CCC(=O)c1ccc(OCC(=O)O)c(OC)c1`, the “inhibition (INH)” value in experiment [2] is listed as 38%. For the same compound, the IC20 in experiment [1] is above 100 µM.
Take `CCC(=O)c1ccc(OCC(=O)O)cc1`: the inhibition result in the experiment on MCF7/AZ is “inactive”. In addition, the IC20 in experiment [1] came to 25 µM.
